# Assay results from ChEMBL document CHEMBL4196197, “Irilone from Red Clover ( Trifolium pratense) Potentiates Progesterone Signaling” (J Nat Prod, 2018).
# Calls of active or inactive are those of the source. No cut-off for these calls is given here.
# Assays:
# [1] = target: T1, Progesterone receptor (Homo sapiens) (UniProt P06401); assay: Agonist activity at PR-b (unknown origin) expressed in Ishikawa cells assessed as increase in PRE activity at 50 uM after 24 hrs by luciferase reporter gene based luminescence assay (reference value: 25.7); type: cell-based
# T1 sequence (whole entry): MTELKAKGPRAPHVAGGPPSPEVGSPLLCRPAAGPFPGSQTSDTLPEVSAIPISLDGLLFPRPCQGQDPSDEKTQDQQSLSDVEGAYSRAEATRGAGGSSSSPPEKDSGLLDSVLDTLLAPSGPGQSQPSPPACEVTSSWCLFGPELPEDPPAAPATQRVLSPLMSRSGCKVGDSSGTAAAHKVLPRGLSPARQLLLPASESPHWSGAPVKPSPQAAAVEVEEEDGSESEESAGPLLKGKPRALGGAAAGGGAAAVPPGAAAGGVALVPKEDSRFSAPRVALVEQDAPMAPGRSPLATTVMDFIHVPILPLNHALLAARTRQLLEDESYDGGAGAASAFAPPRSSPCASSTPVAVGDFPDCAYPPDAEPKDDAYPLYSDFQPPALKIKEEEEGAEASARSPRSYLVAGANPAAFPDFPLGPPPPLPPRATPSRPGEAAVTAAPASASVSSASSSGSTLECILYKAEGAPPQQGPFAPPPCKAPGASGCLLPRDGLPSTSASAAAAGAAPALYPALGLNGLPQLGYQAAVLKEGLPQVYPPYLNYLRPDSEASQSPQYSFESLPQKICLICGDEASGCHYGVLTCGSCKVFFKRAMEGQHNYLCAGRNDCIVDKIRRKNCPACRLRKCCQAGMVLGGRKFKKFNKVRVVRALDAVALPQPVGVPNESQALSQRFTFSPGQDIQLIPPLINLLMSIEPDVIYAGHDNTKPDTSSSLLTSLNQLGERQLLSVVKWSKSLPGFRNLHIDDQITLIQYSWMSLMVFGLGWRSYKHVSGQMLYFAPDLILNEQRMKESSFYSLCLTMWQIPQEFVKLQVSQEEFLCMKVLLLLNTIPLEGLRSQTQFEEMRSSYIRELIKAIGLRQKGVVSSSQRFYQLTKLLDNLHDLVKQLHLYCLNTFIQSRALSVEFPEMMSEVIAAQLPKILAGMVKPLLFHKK
# Outline: (§1)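 Ishikawa cells stably expressing CMV-driven PR-B, kept in phenol red-free DMEM/F12 with 5% charcoal-stripped FBS plus G418/hygromycin. Seeded 40,000/well in steroid-free medium. Next day transfected with PRE/Luc plus CMV-β-galactosidase (LT1). Compounds were added without progesterone for 24 h, then lysed and frozen at −80 °C. Luciferase (mean of first six RLU reads) normalized to β-gal, then to DMSO control, n≥3.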
# [2] = target: T1, Progesterone receptor (Homo sapiens); assay: Agonist activity at PR-b (unknown origin) expressed in Ishikawa cells assessed as increase in progesterone-induced PRE activity at 25 uM after 24 hrs by luciferase reporter gene based luminescence assay relative to control; type: cell-based
# Outline: (§2)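 PRE/Luc transactivation in Ishikawa cells stably expressing PR-B under CMV, seeded 40,000/well in steroid-free phenol red-free medium with charcoal-stripped FBS. Next day co-transfected with PRE/Luc and CMV-β-galactosidase. Compounds were given together with 100 nM progesterone for 24 h. Luciferase, averaged over the first six RLU reads, normalized to β-gal and then to control; n≥3.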
# [3] = target: T1, Progesterone receptor (Homo sapiens); assay: Agonist activity at PR-b (unknown origin) expressed in Ishikawa cells assessed as increase in progesterone-induced PRE activity at 50 uM after 24 hrs by luciferase reporter gene based luminescence assay relative to control; type: cell-based; outline: as §2
# [4] = target: T1, Progesterone receptor (Homo sapiens); assay: Agonist activity at PR-b (unknown origin) expressed in Ishikawa cells assessed as increase in PRE activity at 1 to 50 uM after 24 hrs in absence of progesterone by luciferase reporter gene based luminescence assay; type: cell-based; outline: as §1
# Progesterone receptor = target: T2, Progesterone receptor (Homo sapiens, UniProt P06401); assay: Induction of PR-b degradation in human Ishikawa cells up to 50 uM after 24 hrs by Western blot analysis; type: cell-based
# T2 sequence (P06401 whole entry): T1 sequence (whole entry)
# Outline: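 Ishikawa PR-B cells in steroid-free medium treated with 0, 25 or 50 μM for 24 h. RIPA lysates with protease/phosphatase inhibitors, 25 μg protein by SDS-PAGE onto nitrocellulose. Blocked in 5% milk, probed overnight with anti-PR (H-190, 1:500) and β-actin (1:1000), anti-rabbit secondary, chemiluminescent detection.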
# PEO1 [5] = assay: Antiproliferative activity against human PEO1 cells at 1 to 50 uM after 5 days by SRB assay; type: functional, cell-based
# Outline: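 PEO1 cells (RPMI, 10% FBS, glutamine, pyruvate) seeded at 1,000/well in steroid-free medium, one plate fixed at 2 h as day 0. Compounds at 1–50 μM, alone without progesterone, for 5 days. Fixed with 20% TCA at 4 °C, stained with 0.4% SRB in 1% acetic acid, dissolved in 10 mM Tris, A505. Day 5 normalized to day 0; n≥3.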
# PEO1 [6] = assay: Antiproliferative activity against human PEO1 cells at 25 to 50 uM after 5 days by SRB assay; type: functional, cell-based
# Outline: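 SRB growth assay in PEO1 cells: 1,000 cells/well in steroid-free medium, day-0 plate TCA-fixed 2 h after seeding. Compound was given together with 100 nM progesterone for five days, then cells TCA-fixed, SRB-stained, dye solubilized in 10 mM Tris, absorbance at 505 nm. Day-5 values normalized to day 0; n≥3.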
# PEO1 [7] = assay: Antiproliferative activity against human PEO1 cells at 0.001 to 10 uM after 5 days by SRB assay; type: functional, cell-based
# Outline: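 PEO1 cells kept in RPMI with 2 mM glutamine, 2 mM sodium pyruvate and 10% FBS; seeded at 1,000 cells/well in steroid-free medium. A day-0 plate was fixed with 20% TCA 2 h after seeding; the second plate was treated for 5 days, then fixed. SRB stain (0.4% in 1% acetic acid), dissolved in 10 mM Tris, A505; day 5 normalized to day 0; n≥3.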
# [8] = target: T1, Progesterone receptor (Homo sapiens); assay: Antagonist activity at PR-b (unknown origin) expressed in Ishikawa cells assessed as inhibition of progesterone-induced PRE activity at 50 uM after 24 hrs by luciferase reporter gene based luminescence assay; type: cell-based; outline: as §2
# [9] = target: T1, Progesterone receptor (Homo sapiens); assay: Antagonist activity at PR-b (unknown origin) expressed in Ishikawa cells assessed as inhibition of progesterone-induced PRE activity at >= 25 uM after 24 hrs by luciferase reporter gene based luminescence assay; type: cell-based; outline: as §2
# [10] = target: T1, Progesterone receptor (Homo sapiens); assay: Antagonist activity at PR-b (unknown origin) expressed in Ishikawa cells assessed as inhibition of basal PRE activity at 50 uM after 24 hrs in absence of progesterone by luciferase reporter gene based luminescence assay; type: cell-based; outline: as §1
# [11] = target: T1, Progesterone receptor (Homo sapiens); assay: Agonist activity at PR-b (unknown origin) expressed in Ishikawa cells assessed as increase in progesterone-induced PRE activity at 1 uM after 24 hrs by luciferase reporter gene based luminescence assay; type: cell-based; outline: as §2
# [12] = target: T1, Progesterone receptor (Homo sapiens); assay: Agonist activity at PR-b (unknown origin) expressed in Ishikawa cells assessed as increase in PRE activity at 1 uM after 24 hrs in absence of progesterone by luciferase reporter gene based luminescence assay; type: cell-based; outline: as §1
# [13] = target: T1, Progesterone receptor (Homo sapiens); assay: Antagonist activity at PR-b (unknown origin) expressed in Ishikawa cells assessed as inhibition of basal PRE activity at 25 to 50 uM after 24 hrs in absence of progesterone by luciferase reporter gene based luminescence assay; type: cell-based; outline: as §1
SMILES,Activity (Progesterone receptor),inhibition [8] [%],inhibition [9],inhibition [10],Activity [11],also measured
O=c1c(-c2ccc(O)cc2)coc2cc3c(c(O)c12)OCO3,Not Active,,,,,fold change (FC) [1]: 48.4; Activity [2]: 138%; Activity [3]: 151%; Activity [4]: inactive; Activity (PEO1 [5]): inactive; Activity (PEO1 [6]): Active
CC(=O)[C@H]1CC[C@H]2[C@@H]3CCC4=CC(=O)CC[C@]4(C)[C@H]3CC[C@]12C,,,,,,Activity (PEO1 [7]): inactive
COc1ccc(-c2coc3cc(O)cc(O)c3c2=O)cc1 [BIOCHANIN],Not Active,> 90,Active,Active,Active,Activity [12]: 55%
COc1ccc(-c2coc3cc(O)ccc3c2=O)cc1 [FORMONONETIN],Not Active,> 90,Active,Active,57%,
COc1cc(O)c2c(=O)c(-c3ccc(O)cc3)coc2c1 [PRUNETIN],Not Active,> 90,Active,,,inhibition [13]: Active
